Source: PubChem BioAssay
The list is not random: actives were taken first. Their share in the collection is about 2.9%.
Env fusion inh: inhibitors of HIV-1 Env-driven cell-cell fusion, primary screen, HeLa-JRFL effector, CEM21 target cells, luciferase | inhibition, % at 12.3 µM | AID 651610, 2012 | 1.1% of 360,000 active;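 active = mean replicate inhibition score of at least 50 and every replicate individually at or above 50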
CDK5 inh: inhibitors of human CDK5/p35 kinase, primary screen, biochemical, single concentration | inhibition, % at 10 µM | 0.01% of 330,000 active | Recombinant CDK5/p35, ADP-Glo luminescence, 60 min | Cyclin-dependent kinase 5 (Homo sapiens) + Cyclin-dependent kinase 5 activator 1 (Homo …;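 active = highest replicate inhibition of at least 50% and at least 75% of replicates reaching 50%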
Target sequence (Q00535 whole entry, looked up): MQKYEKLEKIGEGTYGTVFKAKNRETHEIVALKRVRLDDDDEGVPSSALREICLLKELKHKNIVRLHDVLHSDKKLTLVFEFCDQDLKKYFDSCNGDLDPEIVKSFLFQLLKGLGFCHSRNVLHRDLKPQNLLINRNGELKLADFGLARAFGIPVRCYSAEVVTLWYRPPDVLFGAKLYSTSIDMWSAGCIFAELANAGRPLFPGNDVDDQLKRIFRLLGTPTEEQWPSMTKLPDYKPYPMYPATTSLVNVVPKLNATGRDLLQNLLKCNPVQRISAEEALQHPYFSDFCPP
Target sequence (Q15078 whole entry, looked up): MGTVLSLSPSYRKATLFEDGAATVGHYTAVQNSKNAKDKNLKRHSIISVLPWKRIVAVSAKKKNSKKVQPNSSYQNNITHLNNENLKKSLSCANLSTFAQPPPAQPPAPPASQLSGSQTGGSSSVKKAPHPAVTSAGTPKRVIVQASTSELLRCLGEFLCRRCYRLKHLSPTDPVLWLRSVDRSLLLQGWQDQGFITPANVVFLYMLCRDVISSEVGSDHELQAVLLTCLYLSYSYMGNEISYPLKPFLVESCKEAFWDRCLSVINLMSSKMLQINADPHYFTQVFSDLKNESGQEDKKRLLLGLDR
dFosB act: activators of delta FosB homodimer, primary screen, biochemical, fluorescence polarization, TAMRA-CDK5 oligo, single point | Protein FosB (Mus musculus), P13346 | purified delta FosB; percent of positive-control signal above neutral wells | activation, % at 25 µM | 0.99% of 340,000 active | AID 493131, 2011;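 active = mean activation above about 17%, with every replicate also reaching it, limit read from the data, passing the limit was not always enough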
Cneo AK release: Cryptococcus neoformans cell lysis inducers, primary screen, AK release luminescence, single concentration; lysis activity, % at 15 µM; 0.2% of 360,000 active; AID 651654, 2012; C. neoformans lysis, adenylate kinase release luminescence, 4 h; normalised: neutral wells 0, clomiphene wells 100;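 active = mean lysis activity across replicates of at least 80%, whatever share of replicates individually reach that level; inactive = mean lysis activity below 80%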
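Schedule: static 4 h at 37 °C with compound, 1 h detection; system: C. neoformans cells; benchmarks: Clomiphene as positive control; buffer or medium: fresh YPD medium; measure: luminescence rise reflecting yeast cell lysis; measured by: luminescent adenylate kinase detection reagent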
INS-1E GSIS act: GLuc luminescence reporter in INS-1E cells, primary screen for activators of glucose-dependent secretion of insulin; activation, % at 16.6 µM; 0.61% of 370,000 active; INS-1E GLuc reporter insulin secretion, 2-3 h;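 active = lowest replicate activation of at least 40%, so every replicate reaches that level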
PAX8 reporter: inhibitors of PAX8-driven TPO luciferase reporter, primary screen, RMG-I cells, single concentration. SteadyGlo, 24 h. inhibition, % at 12.6 µM. 1.2% of 360,000 active;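 active = mean replicate inhibition at least 60% with every replicate also reaching 60%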;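 note: luciferase light reporting Pax8 driven TPO promoter activity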
A number is an active result; . = inactive; ? = inconclusive; / = not tested or not shown; ! = a repeat was not active; [ ] = another dose, or the depositor's remark.

SMILES	Env fusion inh	CDK5 inh	dFosB act	Cneo AK release	INS-1E GSIS act	PAX8 reporter
Cn1cnc(CCNC(=O)C[C@@H]2CC[C@H]3[C@@H](COC[C@H](O)CN3C(=O)Nc3ccc(Cl)cc3)O2)c1	/	/	/	.	.	.
Nc1nc2ccc(Cl)cc2cc1C(=O)NCCc1ccc(Cl)cc1Cl	.	/	/	/	62.0	.
C[C@H]1CN([C@@H](C)CO)C(=O)c2cc(C3=CCCC3)cnc2O[C@@H]1CN(C)C	.	/	/	.	.	/
CCOC(=O)c1ccc(NC(=O)c2nc[nH]c2C(=O)N[C@H](C)CO)cc1	.	/	/	.	56	.
c1ccc(Nc2nc(NCc3ccco3)c3ccccc3n2)cc1	.	.	?	.	.	67.0
O=C(CCCN1C(=O)/C(=C\c2cccs2)SC1=S)Nc1cc([N+](=O)[O-])ccc1O	.	.	26	.	.	.
COc1ccccc1C#Cc1ccc2c(c1)O[C@@H](CN(C)Cc1cccnc1)[C@H](C)CN([C@@H](C)CO)S2(=O)=O	/	/	/	.	.	68.1
Cc1ccc(S(=O)(=O)NCc2ccc(C(=O)N3CCN(c4ccc([N+](=O)[O-])cc4)CC3)cc2)cc1	.	.	.	.	.	88
CCN(Cc1ccc(OC)c(F)c1)C(C)C(=O)Nc1ccc(S(=O)(=O)N2CCCC2)cc1 (configuration not stated)	57	.	.	/	.	.
N#Cc1cccc(-c2ccc3c(c2)[C@@H]2[C@@H](CCN2C(=O)C2CCCCC2)[C@@H](CO)N3)c1	/	/	/	.	.	75
C[C@H]1CN([C@@H](C)CO)C(=O)Cc2cc(NC(=O)Cn3cnnn3)ccc2O[C@@H]1CN(C)S(=O)(=O)c1cccs1	.	/	/	.	.	.
Cc1cccc(NC(=O)Cn2cnc3c(cnn3-c3ccc(F)cc3)c2=O)c1C	.	.	49	.	.	.
Cc1nn(Cc2ccc(Cl)c(Cl)c2)c(C)c1NC(=O)c1sc2ccccc2c1Cl	.	.	.	.	/	.
C[C@@H]1CN([C@H](C)CO)C(=O)c2ccccc2-c2ccccc2CO[C@H]1CN(C)S(=O)(=O)c1cccc(C#N)c1	.	/	/	95	.	.
O=[N+]([O-])c1ccc(Nc2nc(NCCO)nc(N3CCCC3)n2)cc1	.	.	.	/	.	.
COc1ccc(-n2cc(-c3ccccc3)c3c(N4CCOCC4)ncnc32)cc1	.	.	.	.	.	64
Cc1noc(C)c1S(=O)(=O)Nc1ccc2c(c1)C(=O)N([C@@H](C)CO)C[C@H](C)[C@@H](CN(C)S(=O)(=O)c1ccc(Cl)cc1)OCCCC[C@H](C)O2	.	/	/	.	.	.
C[C@@H]1CN([C@H](C)CO)C(=O)Cc2cc(NS(=O)(=O)c3cccs3)ccc2O[C@@H]1CN(C)Cc1ccc(Cl)c(Cl)c1	.	/	/	.	.	/
O=C(NC1CCCC1)c1cc2nc(-c3ccccc3)cc(-c3ccccc3)n2n1	.	.	.	.	.	.
C[C@H](CO)N1C[C@H](C)[C@@H](CN(C)S(=O)(=O)c2ccc(Cl)cc2)OCCCC[C@H](C)Oc2ccc(NS(=O)(=O)c3cccs3)cc2C1=O	.	/	/	.	.	80
COc1ccc(/C=C2\CCCC3C2=NN(C(=O)c2scnc2C)C3c2ccc(OC)c(OC)c2)cc1OC (configuration not stated)	66	.	.	.	/	/
CCCn1c(C)cc(C(=O)CN2C(=O)c3ccccc3S2(=O)=O)c1C	67	/	/	.	.	96
O=S(=O)(c1ccccc1)N1CCN(c2cccc(Cl)c2)CC1	.	.	.	.	.	.
COC(=O)[C@]12C[C@H](CC(=O)N3CCN(C(=O)c4ccco4)CC3)C(=O)N(CCC3=CCCCC3)C1=C[C@H](C(C)(C)C)O[C@@H]2C	74	/	/	/	.	.
C[C@H](CO)N1C[C@H](C)[C@H](CN(C)C(=O)N[C@H](C)c2ccccc2)OCc2ccccc2-c2ccccc2C1=O	.	/	/	.	.	.
SMILES	Env fusion inh	CDK5 inh	dFosB act	Cneo AK release	INS-1E GSIS act	PAX8 reporter
COc1ccc(/C=C2\SC(=S)N(CC(=O)NC3C=CS(=O)(=O)C3)C2=O)cc1 (configuration not stated)	.	.	85	.	.	.
Cc1nn(-c2ccccc2)c(Cl)c1CN(C(=O)CCl)c1cccc2ccccc12	.	.	.	/	.	111.1
COc1ccc(N2CCN(C(=O)C3CCN(S(=O)(=O)c4ccccc4)CC3)CC2)cc1	.	.	.	/	.	.
CCOc1ccc(C(=O)Nc2ccc(Cc3ccncc3)cc2)cc1Br	.	.	.	/	.	94.9
C/C(=N\Nc1nc2ccccc2[nH]1)c1ccccn1	65	.	.	.	.	68
COCC(=O)OC1CCn2c1nc1c2C(=O)C(C)=C(NC(C)=O)C1=O (configuration not stated)	.	.	.	/	.	115
Cc1ccc(OCC(=O)Nc2ccc(N3CCCC3)cc2)cc1C	.	.	.	.	.	/
Cc1ccc(-c2csc3ncnc(Sc4nnc(CN5CCCCCC5=O)o4)c23)cc1	.	.	.	.	/	111
CCCNC(=O)N(C)C[C@H]1N[C@@H](CO)[C@@H]1c1ccc(C2=CCCCC2)cc1	/	/	/	.	.	102.9
Cc1nc2ccccc2c(=O)n1CCCN1CCOCC1	.	.	.	/	40	.
Cn1c(C(=O)N2CCN(c3ccc([N+](=O)[O-])cc3)CC2)cc2c(=O)[nH]c3ccccc3c21	.	.	23	.	.	.
CN(C)c1ccc(C=c2c3ccccc3n3c2c2ccccc2[n+]3C)cc1	58.1	.	.	/	/	87.8
O=C(CCn1ccc2cc(S(=O)(=O)N3CCCC3)ccc21)NCc1ccccc1	.	.	.	.	.	.
C[C@@H]1CN([C@H](C)CO)S(=O)(=O)c2ccc(-c3ccccc3)cc2O[C@H]1CN(C)C	.	/	/	.	.	.
COc1ccc2c3c([nH]c2c1)[C@@H](CO)N(C(=O)C1CCOCC1)CC31CN(Cc2cccc(F)c2)C1	/	/	/	/	.	/
CCOC(=O)Nc1ccc2c(c1)N(C(=O)CCN1CCOCC1)c1ccccc1S2=O (configuration not stated)	.	.	.	.	/	106
C[C@@H]1CN([C@H](C)CO)C(=O)Cc2cc(N(C)C)ccc2O[C@@H]1CN(C)Cc1ccc(C(=O)Nc2ccccc2N)cc1	.	/	/	.	.	62
